# From article PMC4257570 (Basic & Clinical Pharmacology & Toxicology, 2014)
# Several values for one entry are separate records, joined by “and”; a condition that tells them apart may be missing. Identical values can stand only once.
# What was measured:
# [1] = ref unpublished data; cited from earlier work
# [2] = Population pharmacokinetic analysis; format: in vivo, human
# How it was run: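 Oral doses were 2.5–75 mg single and 2.5–60 mg/day multiple; only vortioxetine-alone data from interaction studies were used. Models were two-compartment with lag time and first-order absorption and elimination (one- and three-compartment also tested). Covariates, including CYP genotype-inferred metaboliser status, were added forward then deleted backward. Bootstrap gave 95% CIs.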
# [3] = cited from earlier work
# [4] = cited from earlier work; remark: listed apart in the source
# [5] = no reference given; cited from earlier work
# [6] = non-compartmental analysis, healthy young subjects
structure (smiles),measurement,setting,value
"Cc1cc(C(=O)O)ccc1Sc1ccccc1N1CCNCC1 [Lu AA34443, 3-methyl-4-(2-piperazine-1-yl-phenylsulfanyl)-benzoic acid]",Crossing of the blood–brain barrier,[1],incapable of crossing the blood–brain barrier
"Br.Cc1ccc(Sc2ccccc2N2CCNCC2)c(C)c1 [vortioxetine, 1-[2-(2,4-dimethyl-phenylsulfanyl)-phenyl]-piperazine hydrobromide]",CL/F of CYP2C19 EMs relative to PMs,[2]; CYP2C19 EM vs PM,1.4 times
same,"Oral clearance (CL/F), estimate","[2]; CYP2D6-inferred extensive metabolisers (EM), final model",34.1 L/h
same,"Oral clearance (CL/F), estimate","[2]; CYP2D6-inferred intermediate metabolisers (IM), final model",26.6 L/h
same,"Oral clearance (CL/F), estimate","[2]; CYP2D6-inferred poor metabolisers (PM), final model",18.1 L/h
same,"Oral clearance (CL/F), estimate","[2]; CYP2D6-inferred ultra metabolisers (UM), final model",52.9 L/h
same,CL/F of CYP2D6 extensive metabolisers relative to poor metabolisers,[2]; CYP2D6 EM vs PM,1.9 times
same,"Oral clearance (CL/F), population mean","[2]; all healthy subjects, oral dosing, from the base model",32.7 L/h and 33 L/h
same,"Absorption rate constant (ka), estimate",[2]; final model,0.142 h⁻¹
same,Interindividual variability (IIV) of CL/F,[2]; final model,42%
same,Interindividual variability (IIV) of V2/F,[2]; final model,31%
same,Interindividual variability (IIV) of ka,[2]; final model,51%
same,"Lag-time (ALAG), estimate",[2]; final model,0.781 h
same,"Volume of distribution, peripheral comp (V3/F), estimate",[2]; final model,661 L
same,Age on CL/F,"[2]; final model, covariate effect",0.277 L/hr/yr
same,Height on V2/F,"[2]; final model, covariate effect",17.4 L/cm
same,half-life,"[2]; human, plasma, im, Estimated mean t1/2, CYP2D6-inferred metabolic status IM",73 h
same,Vd/F,"[2]; human, plasma, oral",1970 L
same,half-life,"[2]; human, plasma, oral, Estimated mean t1/2, CYP2D6-inferred metabolic status EM",60 h
same,half-life,"[2]; human, plasma, oral, Estimated mean t1/2, CYP2D6-inferred metabolic status PM",104 h
same,half-life,"[2]; human, plasma, oral, Estimated mean t1/2, CYP2D6-inferred metabolic status UM",42 h
same,"V2/F, population mean","[2]; men, sex as only covariate",1940 L
same,Sum of the central and peripheral volumes of distribution (V2/F + V3/F),"[2]; population mean, oral administration",2600 L
same,Higher exposure in a subject compared with the population mean,[2]; subject vs population mean of 44 years,≤ 40%
same,"CL/F, population mean","[2]; women, sex as only covariate",30 L/h
same,"V2/F, population mean","[2]; women, sex as only covariate",1810 L
same,Absolute bioavailability for oral administration,[3],75%
same,Clearance (oral clearance),[3]; [6],47 L/h
same,Elimination half-life,[3]; [6],57 h
same,Change of CL/F of vortioxetine when co-administered with bupropion,[4]; bupropion (CYP2D6 inhibitor),reduced approximately by half
same,Increase of vortioxetine exposure with co-administration of bupropion,[4]; bupropion (CYP2D6 inhibitor),approximately 2 fold
same,Decrease of AUC of vortioxetine with co-administration of rifampicin,[4]; rifampicin (broad CYP inducer),72%
same,Effect of co-administration of omeprazole on vortioxetine steady-state exposure,[4]; single dose of omeprazole (CYP2C19 inhibitor),no effects
same,Renal clearance,[5],negligible
